Assay [1] deals with Hepacivirus hominis. As to the kind of experiment: Inhibition of HCV NS3/4A protease activity at 10 uM using Ac-Asp-Glu-Asp-EDANS-Glu-Glu-Abu-L-Lactoyl-Ser-Lys DABCYL-NH2 as substrate measured for 30 mins by fluorescence assay relative to control. The procedure, abridged: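 Recombinant HCV NS3–4A with full protease activity, incubated with the internally quenched EDANS/DABCYL peptide substrate; cleavage read as the rise in fluorescence. Activities were normalized to control and given as mean ± standard deviation of triplicate measurements.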

The test system of assay [2] is Hepatitis C virus subtype 1b. Nature of the assay: Inhibition of recombinant full length HCV genotype 1b NS3 helicase activity assessed as reduction in 5'-FAM labeled dsDNA substrate unwinding at 30 uM preincubated for 10 mins followed by MgCl2/ATP addition and measured after 30 mins by real-time fluorescence assay. The procedure, abridged: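 96-well real-time unwinding of a fluorescently labelled duplex DNA by full-length recombinant NS3 with saturating ATP and Mg2+. Read-out was the increase in FAM fluorescence. Compounds were tested at 30 µM in 5% DMSO. Unwinding rates were normalized to DMSO controls. Values are the mean ± standard deviation of triplicate measurements.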

Assay [3] deals with Hepatitis C virus subtype 1b. As to the kind of experiment: Inhibition of recombinant full length HCV genotype 1b NS3 helicase activity assessed as reduction in radiolabeled 38 bp dsRNA substrate unwinding t 25 uM preincubated for 20 mins followed by MgCl2/ATP addition and measured up to 4 mins by PAGE based phosphor imaging analysis relative to control. The procedure, abridged:
(§1)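 Polyacrylamide gel unwinding of a radiolabelled 38 bp duplex RNA by recombinant NS3 with compound at 25 µM. Radioactivity at time points from triplicate experiments was averaged and fit to a single exponential to give rate constants.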

For assay [4], the system named is Hepatitis C virus subtype 1b. As to the kind of experiment: Inhibition of recombinant full length HCV genotype 1b NS3 helicase activity assessed as reduction in radiolabeled 38 bp dsRNA substrate unwinding by measuring unwinding rate constant at 25 uM preincubated for 20 mins followed by MgCl2/ATP addition and measured up to 4 mins by PAGE based phosphor imaging analysis (reference value: 1.84 +/- 0.19 /min). The procedure, abridged:
as §1

Assay [5] concerns Hepatitis C virus subtype 1b. Nature of the assay: Inhibition of recombinant full length HCV genotype 1b NS3 helicase activity assessed as reduction in radiolabeled dsDNA substrate unwinding by measuring unwinding rate constant at 25 uM preincubated for 5 mins followed by MgCl2/ATP addition and measured up to 50 mins by PAGE based phosphor imaging analysis (reference value: 0.039 +/- 0.002 /min). The procedure, abridged:
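Gel-based unwinding of 2 nM radiolabelled duplex DNA by 100 nM recombinant NS3 with excess ATP. Compound was present at 25 µM. Unwound fraction was quantified at time points and fit to a single exponential for the rate constant. Triplicate experiments were averaged.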

The subject of assay [6] is Hepatitis C virus subtype 1b. Nature of the assay: Inhibition of polyU RNA-stimulated recombinant full length HCV genotype 1b NS3 ATPase activity assessed as Km for substrate at 25 uM in presence of 5 mM ATP measured for 1 min by pyruvate kinase/ lactate dehydrogenase enzyme coupled spectrophotometric method (reference value: 0.41 mM).
Assay [7] concerns Hepatitis C virus subtype 1b. Nature of the assay: (§2) Inhibition of recombinant full length HCV genotype 1b NS3 helicase activity assessed as reduction in 5'-FAM labeled dsDNA substrate unwinding preincubated for 10 mins followed by MgCl2/ATP addition and measured after 30 mins by real-time fluorescence assay. The gist of the method: (§3)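 Real-time plate unwinding of a FAM-labelled duplex DNA by full-length recombinant NS3 with saturating ATP and Mg2+, read as the fluorescence increase. Compounds were dosed over a range to derive an IC50.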

Assay [8] can be described thus: as §2. Set-up: species or system Hepatitis C virus subtype 1b. The gist of the method:
as §3

The test system of assay [9] is Hepacivirus hominis. Nature of the assay: Inhibition of HCV NS3/4A protease activity at 25 uM using Ac-Asp-Glu-Asp-EDANS-Glu-Glu-Abu-L-Lactoyl-Ser-Lys DABCYL-NH2 as substrate measured for 30 mins by fluorescence assay. The gist of the method: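 NS3–4A protease activity read by fluorescence of the internally quenched EDANS/DABCYL peptide after cleavage. Compounds were tested at 25 µM, with telaprevir at 10 µM as the positive control. Activities were normalized. Values are the mean ± standard deviation of triplicate measurements.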

The nature of assay [10]: Inhibition of recombinant full length HCV genotype 1b NS3 interaction with 3'-FAM labeled ssDNA assessed as Kd for NS3-ssDNA complex at 25 uM by fluorescence polarization assay (reference value: 3.3 +/- 0.2 nM). More on the design: species or system Hepatitis C virus subtype 1b.
In assay [11] the test system is Hepatitis C virus subtype 1b. Nature of the assay: Inhibition of polyU RNA-stimulated recombinant full length HCV genotype 1b NS3 ATPase activity assessed as Kcat for substrate at 25 uM in presence of 5 mM ATP measured for 1 min by pyruvate kinase/ lactate dehydrogenase enzyme coupled spectrophotometric method (reference value: 68 /s).

As a reminder, the inhibition is how much of the control response was suppressed. By Km is commonly meant the concentration of substrate that gives half-maximal velocity. As a reminder, the IC50 is the concentration at which inhibition is half-maximal. The term Kd denotes the concentration at which binding is half-saturated. What is called kcat is the maximal rate divided by the concentration of active sites.

Structures are written as SMILES. Calls of active or inactive are those of the source. The calls are words filed in the database; no cut-off is given here.

As to `CCC[C@H](NC(=O)[C@@H]1[C@H]2CCC[C@H]2CN1C(=O)[C@@H](NC(=O)[C@@H](NC(=O)c1cnccn1)C1CCCCC1)C(C)(C)C)C(=O)C(=O)NC1CC1`, the inhibition with Hepacivirus hominis [1] amounted to 85%.
As to `O=C1NC(=S)NC(=O)C1=Cc1cn(C(=O)c2ccc3ccccc3c2)c2ccc(Cl)cc12`, the inhibition entry in assay [2] is “inactive”.
For `O=C1NC(=S)NC(=O)C1=Cc1cn(C(=O)c2ccc3ccccc3c2)c2ccccc12`, the results for the inhibition in [3] and in assay [7] were 50% and “Dose-dependent effect”, respectively. Besides, the figures for the K in [4] and in [5] were 1.81 min⁻¹ and 0.018 min⁻¹, respectively. Also, in assay [6], the Km is 480 µM. The IC50 in [8] turned out to be 21.6 µM. Also, in the assay on Hepacivirus hominis [9], the inhibition result is “inactive”. In assay [10], the Kd was 0.0031 µM. The inhibition result in assay [2] is “Active”. For the same compound, in assay [11], the catalytic constant (kcat) was determined as 65.3 s⁻¹.
Turning to `COc1ccc2c(c1)c(C=C1C(=O)NC(=S)NC1=O)cn2C(=O)c1ccc2ccccc2c1`, the inhibition was 50% in assay [3] and “Dose-dependent effect” in assay [7]. Further, the figures for the K in assay [4] and in assay [5] were 2.38 min⁻¹ and 0.021 min⁻¹, respectively. In addition, in assay [6], the Km was determined as 1000 µM. The IC50 in assay [8] stood at 21.4 µM. Besides, in the assay on Hepacivirus hominis [9], the inhibition result is “inactive”. In addition, the dissociation constant Kd in assay [10] is 0.0028 µM. In addition, the inhibition entry in assay [2] was “Active”. Also, in assay [11], the kcat was found to be 73 s⁻¹.
As to `O=C1NC(=S)NC(=O)C1=Cc1cn(C(=O)c2cccc3ccccc23)c2ccc(Cl)cc12`, the inhibition result in [2] was “inactive”.
Turning to `COc1ccc2c(c1)c(C=C1C(=O)NC(=S)NC1=O)cn2C(=O)c1cccc2ccccc12`, the inhibition was 50% in [3] and “Dose-dependent effect” in assay [7]. Besides, the K was found to be 2.14 min⁻¹ in [4] and 0.024 min⁻¹ in assay [5]. For the same compound, the Km in [6] was 860 µM. Moreover, the half-inhibitory concentration (IC50) in assay [8] was found to be 23.5 µM. Further, the inhibition entry in the assay with Hepacivirus hominis [9] was “inactive”. In assay [10], the Kd was found to be 0.0057 µM. Further, the inhibition entry in [2] was “Active”. Further, the catalytic constant (kcat) in [11] came out at 68.7 s⁻¹.

(Values after ChEMBL document CHEMBL4371078, “N-Naphthoyl-substituted indole thio-barbituric acid analogs inhibit the helicase activity of the hepatitis C virus NS3” (Bioorg Med Chem Lett, 2019).)
